Bioassay records deposited in PubChem BioAssay by several laboratories.
In the library only some 4.5% were active in any assay of this set; here they are far more common.
PfM18AAP inh: PfM18AAP enzyme inhibition; recombinant PfM18AAP, H-Glu-NHMec fluorogenic cleavage; inhibition, % at 7.35 µM; 290,000 compounds, 1.2% hits; AID 1822;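 active = inhibition above the campaign mean inhibition over all tested compounds plus 3 SD, cut at about 28% in these data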;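 also: 0% = plate median of test compound wells and 100% = 2 mM ZnCl2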
NS3 helicase inh: inhibitors of Hepatitis C virus NS3 helicase | NS3 helicase DNA unwinding, Cy5 molecular beacon fluorescence | AID 1800 | 290,000 compounds, 0.56% hits | inhibition, % at 10.9 µM;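 active = inhibition above the mean of all tested compounds plus 3 SD, set per campaign, cut at about 35% in these data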;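 also: 0% = DMSO wells and 100% = thioflavine S control wells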
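Material: hepatitis C virus NS3 helicase domain fragment enzyme; measured by: Cy5 fluorescence, 0 and 60 min reads; control set: DMSO and thioflavine S; incubation: 60 min unwinding reaction at 25 °C after ATP addition; read-out basis: % inhibition from 60/0 min fluorescence ratio, DMSO 0%, thioflavine S 100%; repeats: singlicate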
CHOP inh: inhibitors of CHOP induction in ER stress response | CHO-K1 CHOP-promoter luciferase, tunicamycin-induced, 15-18 h | inhibition, % at 10 µM | 220,000 compounds, 3.8% hits | AID 2732;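 active = compounds that reduced the stress-induced luciferase reporter signal by more than about 70% of percent inhibition, limit read from the data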;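 also: 0% = tunicamycin plus vehicle and 100% = wells without tunicamycin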
p97 inhibitor: human p97 ATPase inhibition; recombinant p97 ATPase, Kinase-Glo ATP luminescence, 3 h; inhibition, % at 8 µM; 220,000 compounds, 0.42% hits; AID 1481; in the data active = inhibition above about 15%;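 also: 0% = DMSO vehicle and 100% = wells lacking enzyme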
Target sequence (P55072 whole entry, looked up): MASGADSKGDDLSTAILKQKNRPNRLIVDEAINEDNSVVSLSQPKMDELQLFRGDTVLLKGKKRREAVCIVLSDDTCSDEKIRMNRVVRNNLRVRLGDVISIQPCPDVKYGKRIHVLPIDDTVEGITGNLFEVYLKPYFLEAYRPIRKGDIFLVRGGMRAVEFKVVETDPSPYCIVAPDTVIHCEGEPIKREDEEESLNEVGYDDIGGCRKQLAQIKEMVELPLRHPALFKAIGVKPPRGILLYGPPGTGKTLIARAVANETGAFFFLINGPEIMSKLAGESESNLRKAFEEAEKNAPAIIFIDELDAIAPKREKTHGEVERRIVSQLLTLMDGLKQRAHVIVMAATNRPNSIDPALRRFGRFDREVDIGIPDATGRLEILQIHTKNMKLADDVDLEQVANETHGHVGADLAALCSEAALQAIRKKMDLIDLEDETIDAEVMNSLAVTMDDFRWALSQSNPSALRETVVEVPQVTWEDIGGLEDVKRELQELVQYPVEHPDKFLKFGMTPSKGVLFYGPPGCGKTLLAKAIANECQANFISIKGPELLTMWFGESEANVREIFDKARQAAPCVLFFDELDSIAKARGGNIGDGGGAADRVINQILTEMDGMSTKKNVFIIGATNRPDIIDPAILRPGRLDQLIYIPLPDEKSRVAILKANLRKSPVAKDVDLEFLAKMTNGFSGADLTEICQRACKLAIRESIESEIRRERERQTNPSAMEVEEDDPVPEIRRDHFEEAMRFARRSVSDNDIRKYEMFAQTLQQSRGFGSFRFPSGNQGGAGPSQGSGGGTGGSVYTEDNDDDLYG
CHOP UPR activ: activators of apoptotic arm of unfolded protein response (CHOP) | CHO-CHOP luciferase reporter, UPR activation, luminescence; percent of tunicamycin response over DMSO baseline | activation, % at 10 µM | 330,000 compounds, 0.34% hits | AID 449763;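 active = at 10 µM dose, activation of 40% or more, normalized to positive control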;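 also: 100% = tunicamycin at 10 µg/mL and 0% = DMSO alone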
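measured by = luciferase luminescence | assay system = CHO-CHOP cells, stable luciferase reporter of PERK-eIF2a-CHOP signalling | amount = 500 reporter cells seeded per well | timing = 6 h compound exposure at 37 °C after overnight seeding | controls = positive tunicamycin 10 µg/mL, negative DMSO alone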
UPR XBP1 act: adaptive UPR (XBP1) activation; 330,000 compounds, 0.33% hits; AID 463104; CHO-XBP1 luciferase reporter, IRE1-XBP1 UPR activation, luminescence; percent of tunicamycin response, DMSO as zero; activation, % at 20 µM;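 active = versus positive control, 20 µM dose yields 30% or more activation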;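 also: 100% = tunicamycin at 10 µg/mL and 0% = DMSO only wells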
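Material: CHO-XBP1 cells stably carrying IRE1-XBP1-driven luciferase reporter | Medium: F12 with 10% serum | Compound dosing: 20 µM single concentration, DMSO 1% | Incubation: Overnight seeding at 37 °C, 6 h compound treatment at 37 °C | Detection: Steady-Glo luminescence read | Read-out basis: % activation of reporter signal versus tunicamycin and DMSO controls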
XBP1 UPR conf: adaptive UPR (XBP1) activation, confirmed; CHO-XBP1 IRE1-XBP1 luciferase reporter, luminescence; 1,000 compounds, 63% hits; activation, % at 20 µM; shares compounds with UPR XBP1 act;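 active = reporter signal at least 30% of the positive control's activation in two or more of four replicate wells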;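 also: plate controls were DMSO negative control for no effect and tunicamycin 10 µg/mL positive control for full effect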
The depositor's hits bear a star; . = not tested or not shown.

SMILES	PfM18AAP inh	NS3 helicase inh	CHOP inh	p97 inhibitor	CHOP UPR activ	UPR XBP1 act	XBP1 UPR conf
COc1ccccc1C(=O)N/C(=C\c1cn(C)c2ccccc12)C(=O)N1CCCC1	12	-4	.	.	1	-1	.
CCOC(=O)c1c(C)[nH]c(C(=O)COc2ccc3ccc(=O)oc3c2)c1C	.	.	.	.	0	41*	3
COc1cc(C(=O)NCC(c2cccs2)N2CCOCC2)cc(OC)c1OC (centres undefined)	.	.	.	.	-1	0	.
COc1ccc(CNc2nc(C)c([N+](=O)[O-])c(C)c2C#N)cc1	-8	-9	20	-4	0	2	.
Cc1ccc(Cn2cnc3sc4c(c3c2=O)CCC4)c(C)c1	-9	-10	77*	-1	2	31*	6
Cc1ccc(/C=C2/Sc3ccc(C(=O)NCc4ccccn4)cc3NC2=O)cc1	0	-6	.	.	7	32*	0
OC(CNCC1CCCO1)Cn1c2ccc(Cl)cc2c2cc(Cl)ccc21 (centres undefined)	0	-96	94*	-2	11	64*	59*
CC(C)(CNC(=O)c1ccc(-c2cccc(C(F)(F)F)c2)o1)N1CCOCC1	.	.	.	.	-1	-4	.
CC1CCCN(Cc2c(O)ccc3c(=O)c(-c4nc5ccccc5s4)c(N)oc23)C1 (centres undefined)	-1	-105	10	11	3	0	.
C/C=C/CC(C)C(O)C1C(=O)NC(CC)C(=O)N(C)CC(=O)N(C)C(CC(C)C)C(=O)NC(C(C)C)C(=O)N(C)C(CC(C)C)C(=O)NC(C)C(=O)NC(C)C(=O)N(C)C(CC(C)C)C(=O)N(C)C(CC(C)C)C(=O)N(C)C(C(C)C)C(=O)N1C (centres undefined)	.	.	-27	.	.	.	.
CC(CC(=O)Nc1ccc(S(=O)(=O)N2CCOCC2)cc1)c1ccccc1 (centres undefined)	1	-47	10	-3	0	-3	.
COc1cc(OC)cc(C(=O)Nc2ccc3nc4n(c(=O)c3c2)CCCCC4)c1	-4	-5	.	.	6	32*	36*
N#CC1=C(N)Oc2cc(O)ccc2C1c1ccccc1 (centres undefined)	7	4	21	-4	-2	-2	.
O=C(NCC1CCCO1)c1ccc(OC2CCN(C(=O)C3CC3)CC2)cc1 (centres undefined)	3	1	0	4	0	1	.
COc1ccc(-c2cc(C(=O)Nc3cc(OC)cc(C(=O)Nc4cccc(C(F)(F)F)c4)c3)[nH]n2)cc1	.	.	23	.	29	37*	18
Cc1[nH]c2ccccc2c1/C=C/c1nc2ccccc2c(=O)n1-c1ccc([N+](=O)[O-])cc1	-3	2	-4	9	9	47*	36*
O=C(Nc1ccc2nn(-c3ccccc3)nc2c1)c1ccc(Br)o1	2	-1	73*	7	3	35*	5
COc1cccc(N(C(=O)Cn2nnc(-c3ccc(F)cc3)n2)C(C(=O)NCC2CCCO2)c2ccc(Cl)cc2)c1 (centres undefined)	-2	1	46	-3	-1	4	.
CC(C)N(Cc1nc(-c2ccc(Cl)cc2)no1)Cc1nccn1C	-2	-7	10	1	0	-2	.
C=CC[C@H](CC(=O)NCCO)C(=O)N[C@H](COC(=O)[C@H](CC=C)CC(=O)OC(C)(C)C)Cc1c[nH]c2ccccc12	.	.	.	.	0	1	.
CCOc1ccc(Cl)cc1S(=O)(=O)N1CCC(C(=O)NCC2CCCO2)CC1 (centres undefined)	-6	0	.	.	-1	-2	.
COc1cc(NS(=O)(=O)c2ccc3c(c2)C(C)(C)C(=O)N3C)cc(OC)c1	0	21	.	.	0	0	.
CCCOc1ccc(C(F)(F)F)cc1NC(=O)C1CC(=O)N(Cc2ccco2)C1 (centres undefined)	.	.	.	.	7	-3	.
CCOC(=O)c1c(NC(=O)CSc2nnc3c(n2)[nH]c2ccc(F)cc23)sc(C(C)=O)c1C	2	2	3	-2	15	62*	51*
COc1cc(C(C)=O)ccc1Oc1ncccn1	4	3	.	.	2	-2	.
CCCCCCOc1ccc(/C=c2\s/c(=C(/C#N)C(=O)NCc3ccco3)n(-c3ccccc3)c2=O)cc1	3	13	11	2	6	45*	26
CC(=O)Nc1ccccc1/C=C/c1ccc2c(C)ccc(O)c2n1	-11	-14	-19	0	3	2	.
